Consider one compound from ChEMBL document CHEMBL3822375, “Preclinical Characterization of 3β-(N-Acetyl l-cysteine methyl ester)-2aβ,3-dihydrogaliellalactone (GPA512), a Prodrug of a Direct STAT3 Inhibitor for the Treatment of Prostate Cancer” (J Med Chem, 2016).

Usually Cmax stands for the highest concentration seen after dosing. One may read the Tmax as the time at which the peak concentration occurs.

The subject of data set [1] is Mus musculus. Nature of the data set: Toxicity in NMRI mouse xenografted with human DU145 cells assessed as mouse survival at 40 mg/kg, po administered 5 times per week for 4 weeks measured on day 26 and day 29. The conditions noted are these: in vivo, 672 h. It counts as organism-based, DU-145. In a few lines:
(§1)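 Male NMRI-nude mice, 20 in total, were given 1.5 million DU145 cells subcutaneously in the flank. After 4 weeks they were split into two groups of 10. Each group was gavaged with 40 mg/kg or with vehicle (50 mM citrate buffer pH 4.0, 2% DMSO) daily, 5 times per week for 4 weeks. Body weight, behaviour, side effects and survival were monitored, and tumours were measured twice weekly by caliper.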

Data set [2] has as its system Plasma. The data set is described as follows: Half life in dog plasma assessed as formation of galiellalactone at 5 uM by LC-MS/MS analysis. Type of data set: ADME, cell-free, Canis lupus familiaris. The method in brief:
(§2)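 Plasma of each species incubated at 37 °C with compound at 5 µM initial, 1% DMSO, n=2. Simvastatin and eucatropine run as controls. Aliquots taken at 0, 5, 15, 30 and 60 min and quenched with acetonitrile containing internal standard, then analysed by LC-MS/MS.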

Data set [3] is described as follows: Downregulation of MCL1 mRNA expression in human DU145 cells xenografted in NMRI nude mouse at 40 mg/kg, po administered 5 times per week for 4 weeks by qPCR analysis. It counts as functional, organism-based. The conditions noted are these: DU-145. The method in brief:
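Half of each DU145 xenograft tumour was snap frozen for mRNA. MCL1 and BCL2 measured by quantitative real-time PCR: 10 min at 95°C, then 40 cycles of 95°C 15 s and 60°C 60 s. Comparative Ct method, normalized to HMBS and SDHA.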
A general note: In xenograft studies the graft and the host belong to different species.

Data set [4] deals with Mus musculus. Nature of the data set: Toxicity in CD1 mouse assessed as change in body weight at 400 mg/kg, administered as single dose through oral gavage measured on day 1 (reference value: 33.5 +/- 4.34 g). Type of data set: organism-based. The conditions noted are these: in vivo.
The subject of data set [5] is Mus musculus. Nature of the data set: Apparent half life in mouse plasma assessed as galiellalactone level at 10 mg/kg, po by LC-MS/MS analysis. It counts as ADME, organism-based. The conditions noted are these: in vivo. In a few lines:
(§3)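 Single dose to mice; oral, iv or ip as listed, in 5% DMSO/50 mM citrate buffer pH 4.0 (dosing solutions 0.5, 2 or 5 mg/mL). Oral dosing at 20 mL/kg. Terminal blood under barbiturate anaesthesia at eight time-points to 8 h, n=3 mice per time-point, EDTA plasma. Acetonitrile precipitation with internal standard, LC-MS/MS against plasma calibration lines. Non-compartmental analysis on mean data, trapezoidal AUC.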

Data set [6] deals with Plasma. Nature of the data set: Half life in mouse plasma assessed as formation of galiellalactone at 5 uM by LC-MS/MS analysis. It counts as ADME, cell-free. The method in brief: as §2
Data set [7] concerns DU-145. Nature of the data set: Antitumor activity against human DU145 cells xenografted in NMRI mouse assessed as reduction of tumor growth rate at 40 mg/kg, po administered 5 times per week for 4 weeks measured on day 26 and day 29 relative to vehicle-treated control. It counts as functional, organism-based. The method in brief:
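NMRI-nude male mice given 1.5 million DU145 cells s.c. in the flank. After four weeks, split into two groups of ten. Oral gavage with compound at 40 mg/kg or vehicle (50 mM citrate pH 4.0, 2% DMSO), daily five times per week for four weeks. Caliper measurement twice weekly; volume = width × length × height × 0.52.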

The test system of data set [8] is Mus musculus. Nature of the data set: Cmax in mouse plasma assessed as galiellalactone level at 10 mg/kg, po by LC-MS/MS analysis. It counts as ADME, organism-based. Further details: dose 10 mg/kg, route oral. Conditions: in vivo. The method in brief:
as §3

Data set [9] has as its system Mus musculus. The data set is described as follows: Apparent half life in mouse plasma assessed as galiellalactone level at 100 mg/kg, po by LC-MS/MS analysis. Type of data set: ADME, organism-based. The conditions noted are these: in vivo. The method in brief: as §3
Data set [10] has as its system Mus musculus. The data set is described as follows: AUC (0 to infinity) in mouse plasma at 40 mg/kg, po by LC-MS/MS analysis. Type of data set: ADME, organism-based. Further details: dose 40 mg/kg, route oral, time infinity. Conditions: in vivo. The method in brief:
as §3

For data set [11], the system named is Mus musculus. The data set is described as follows: Toxicity in CD1 mouse assessed as effect on clinical pathological parameters at 40 to 400 mg/kg, administered as single dose through oral gavage. It counts as organism-based. The conditions noted are these: in vivo. In a few lines: (§4)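 Male CD1 mice, 7 weeks old, 5 per group, given one oral gavage dose of 40, 200 or 400 mg/kg in 50 mM citrate buffer, pH 4.0, 5% DMSO, alongside a vehicle control group. Clinical signs, clinical pathology and histopathology were assessed, with the study ending on day 8.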

The test system of data set [12] is Mus musculus. Nature of the data set: Cmax in mouse plasma assessed as galiellalactone level at 40 mg/kg, po by LC-MS/MS analysis. More on the design: dose 40 mg/kg, route oral. The conditions noted are these: in vivo. Type of data set: ADME, organism-based. In a few lines: as §3
Data set [13] relates to Plasma. Nature of the data set: Half life in rat plasma assessed as formation of galiellalactone at 5 uM by LC-MS/MS analysis. It counts as ADME, cell-free. In a few lines: as §2
The subject of data set [14] is Mus musculus. The data set is described as follows: Toxicity in CD1 mouse assessed as change in body weight at 400 mg/kg, administered as single dose through oral gavage measured on day 4 (reference value: 34.68 +/- 4.71 g). It counts as organism-based. The conditions noted are these: in vivo.
Data set [15] deals with Mus musculus. The data set is described as follows: Toxicity in CD1 mouse assessed as effect on clinical signs at 40 to 400 mg/kg, administered as single dose through oral gavage. It counts as organism-based. Conditions: in vivo. In a few lines:
as §4

In data set [16] the test system is Mus musculus. Nature of the data set: Toxicity in CD1 mouse assessed as change in body weight at 200 mg/kg, administered as single dose through oral gavage measured on day 8 (reference value: 32.28 +/- 4.42 g). Type of data set: organism-based. Conditions: in vivo.
Data set [17] in a line: Toxicity in CD1 mouse at 40 to 400 mg/kg, administered as single dose through oral gavage. Type of data set: organism-based. The conditions noted are these: in vivo. The method in brief: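 Male CD1 mice, 7 weeks old (27.0–38.5 g), 5 per group, given one oral gavage dose of 40, 200 or 400 mg/kg as a solution in 50 mM citrate buffer pH 4.0 with 5% DMSO. Vehicle-only control group. Weighed at randomization, day 1 before dosing, day 4 and day 8 (study end). Clinical signs, clinical pathology and histopathology were assessed to set the MTD.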

For data set [18], the system named is Mus musculus. The data set is described as follows: Tmax in mouse plasma assessed as galiellalactone level at 10 mg/kg, po by LC-MS/MS analysis. Type of data set: ADME, organism-based. Conditions: in vivo.
For data set [19], the system named is Hepatocyte. The data set is described as follows: Prodrug conversion in mouse hepatocytes assessed as galiellalactone formation of after 2 hrs by UPLC-MS analysis. Type of data set: ADME, cell-based. The method in brief: (§5)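 Cryopreserved mouse hepatocytes incubated with an initial 10 µM test item (DMSO stock) in Celsis InVitro HI medium, pH 7.4, 37 °C. Cell viability checked by Trypan blue. Sampled at 0 and 120 min and stopped with an equal volume of acetonitrile. Analysed by UPLC/Q-TOF-MS.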

The test system of data set [20] is Mus musculus. The data set is described as follows: Toxicity in NMRI mouse xenografted with human DU145 cells assessed as behavioral alterations at 40 mg/kg, po administered 5 times per week for 4 weeks measured on day 26 and day 29. It counts as organism-based, DU-145. Conditions: in vivo, 672 h. The method in brief:
as §1

Data set [21] deals with Mus musculus. Nature of the data set: AUC (0 to t) in mouse plasma assessed as galiellalactone level at 100 mg/kg, po by LC-MS/MS analysis. It counts as ADME, organism-based. The conditions noted are these: in vivo. The method in brief:
as §3

Data set [22] relates to Mus musculus. The data set is described as follows: Toxicity in CD1 mouse assessed as change in body weight at 200 mg/kg, administered as single dose through oral gavage measured on day 1 (reference value: 33.5 +/- 4.34 g). It counts as organism-based. The conditions noted are these: in vivo.
Data set [23] relates to DU-145. The data set is described as follows: Induction of apoptosis in human DU145 cells xenografted in NMRI nude mouse assessed as increase in cleaved caspase3 level at 40 mg/kg, po administered 5 times per week for 4 weeks by immunohistochemical analysis. It counts as functional, organism-based. In a few lines: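 DU145 cells (1.5 million) inoculated subcutaneously in the flank of NMRI-nude male mice. After four weeks, 10 mice per group were dosed orally by feeding needle with 40 mg/kg or vehicle (50 mM citrate buffer pH 4.0, 2% DMSO), five days a week for four weeks. Tumours were fixed in formaldehyde and stained for cleaved caspase-3. Positive cells were counted as the mean per view over five 10x views per section.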

For data set [24], the system named is Hepatocyte. Nature of the data set: Prodrug conversion in mouse hepatocytes assessed as formation of 3-beta-(N-Acetyl-L-cysteine)-2a-beta,3-dihydrogaliellalactone after 2 hrs by UPLC-MS analysis. Type of data set: ADME, cell-based. In a few lines: as §5

Activity calls are given as the source filed them. The rule behind the calls is not given here.

In the case of `COC(=O)[C@H](CS[C@H]1C2C(=O)O[C@@H]3CC[C@H](C[C@@H]1C)[C@]23O)NC(C)=O` (some centres undefined), the Activity result was “Non-toxic” in the data set on Mus musculus [1]; 33.16 g with Mus musculus [4]; “Non-toxic” in the data set with Mus musculus [11]; 34.76 g with Mus musculus [14]; “Non-toxic” in the data set with Mus musculus [15]; 33.02 g with Mus musculus [16]. Moreover, the Activity result with Mus musculus [20] was “Non-toxic”; in the data set with Mus musculus [22], 33.56 g. The t1/2 in the data set on Plasma [2], in the data set with Plasma [6] and with Plasma [13] was less than 5 min in each case. For the same compound, the outcome (in [3]; in the data set on DU-145 [23]) was Active. The figures for the “t1/2(app)” value with Mus musculus [5] and in the data set with Mus musculus [9] were 92 min and 180 min, respectively. The inhibition entry in the data set with DU-145 [7] is “Active”. Moreover, the Cmax worked out at 1893 ng/mL with Mus musculus [8] and 3733 ng/mL in the data set on Mus musculus [12]. The same compound displayed an AUC in the data set on Mus musculus [10] of 215 µg/mL/min. In data set [17], this compound showed an MTD of 400 mg/kg. Moreover, in the data set on Mus musculus [18], the Tmax is reported as 15 min. Also, the Drug metabolism entry with Hepatocyte [19] and in the data set with Hepatocyte [24] was “metabolite_detected” in each case. Further, the AUCt in the data set on Mus musculus [21] is 676 µg/mL/min.
